In the M2OR odorant receptor database:
Changes are numbered by the printed parent chain.

What was measured:
Conditions in all cases: stereoisomer not certain
[1] = system: T1, OR4K1 R304H
T1 sequence (whole entry): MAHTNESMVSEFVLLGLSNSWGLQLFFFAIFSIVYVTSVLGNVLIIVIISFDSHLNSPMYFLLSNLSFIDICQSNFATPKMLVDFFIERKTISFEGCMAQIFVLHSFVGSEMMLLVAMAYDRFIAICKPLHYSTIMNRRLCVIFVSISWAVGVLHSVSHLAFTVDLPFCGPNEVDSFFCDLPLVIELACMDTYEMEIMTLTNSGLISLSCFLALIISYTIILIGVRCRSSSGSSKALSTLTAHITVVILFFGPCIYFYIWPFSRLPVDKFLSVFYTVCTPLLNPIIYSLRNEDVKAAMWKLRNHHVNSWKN
Procedure, shortened: (§1)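 Transient luciferase assays in mammalian cell lines were common, though methods varied by source. The values come from published papers and their supplementary material, with extra details from the original authors when needed. Responsive refers to a measured signal the original authors judged statistically different from baseline, and non-responsive (inactive) to the remainder.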

[2] = molecular target: T2, OR4K13 (Homo sapiens) (UniProt Q8NH42)
T2 sequence (whole entry): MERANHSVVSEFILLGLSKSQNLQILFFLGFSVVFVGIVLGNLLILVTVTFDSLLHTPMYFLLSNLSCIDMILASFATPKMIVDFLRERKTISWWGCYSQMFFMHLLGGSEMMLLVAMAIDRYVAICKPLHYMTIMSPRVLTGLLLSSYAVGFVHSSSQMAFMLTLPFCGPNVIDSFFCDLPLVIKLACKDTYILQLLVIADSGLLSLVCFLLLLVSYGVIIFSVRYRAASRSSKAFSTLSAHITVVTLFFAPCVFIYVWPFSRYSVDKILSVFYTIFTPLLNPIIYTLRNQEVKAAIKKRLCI
Procedure, shortened: as §1

[3] = molecular target: T3, OR4K14 (Homo sapiens) (UniProt Q8NGD5)
T3 sequence (whole entry): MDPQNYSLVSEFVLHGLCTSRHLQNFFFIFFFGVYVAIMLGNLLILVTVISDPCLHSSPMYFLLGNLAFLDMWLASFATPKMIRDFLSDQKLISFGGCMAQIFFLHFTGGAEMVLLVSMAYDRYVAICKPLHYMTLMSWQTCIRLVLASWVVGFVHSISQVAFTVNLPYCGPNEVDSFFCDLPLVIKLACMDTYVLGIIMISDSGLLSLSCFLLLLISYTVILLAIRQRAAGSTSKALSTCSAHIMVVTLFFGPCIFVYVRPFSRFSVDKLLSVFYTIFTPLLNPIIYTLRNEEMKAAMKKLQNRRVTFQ
Procedure, shortened: as §1

[4] = molecular target: T4, OR4K2 (Homo sapiens) (UniProt Q8NGD2)
T4 sequence (whole entry): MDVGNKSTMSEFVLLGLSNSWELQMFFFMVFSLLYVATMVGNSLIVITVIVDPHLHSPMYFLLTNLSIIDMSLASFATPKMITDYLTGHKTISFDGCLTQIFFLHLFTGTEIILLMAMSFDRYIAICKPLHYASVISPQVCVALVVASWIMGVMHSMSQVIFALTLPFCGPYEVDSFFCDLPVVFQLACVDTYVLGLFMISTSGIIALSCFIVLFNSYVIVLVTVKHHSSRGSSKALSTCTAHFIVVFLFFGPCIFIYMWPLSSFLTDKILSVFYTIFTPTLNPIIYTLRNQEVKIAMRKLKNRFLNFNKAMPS
Procedure, shortened: as §1

[5] = system: T5, OR4K2
T5 sequence (whole entry): T4 sequence (whole entry) with N307I
Procedure, shortened: as §1

[6] = molecular target: T6, OR4K5 (Homo sapiens) (UniProt Q8NGD3)
T6 sequence (whole entry): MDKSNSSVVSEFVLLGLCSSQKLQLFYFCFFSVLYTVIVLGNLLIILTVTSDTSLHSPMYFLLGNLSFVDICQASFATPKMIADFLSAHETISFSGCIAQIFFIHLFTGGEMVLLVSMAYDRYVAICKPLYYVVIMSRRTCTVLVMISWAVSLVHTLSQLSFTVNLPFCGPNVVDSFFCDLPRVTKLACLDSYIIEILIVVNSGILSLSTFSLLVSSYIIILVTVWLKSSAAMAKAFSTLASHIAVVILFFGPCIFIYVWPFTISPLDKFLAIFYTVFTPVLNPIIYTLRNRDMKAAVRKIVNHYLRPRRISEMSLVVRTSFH
Procedure, shortened: as §1

[7] = system: T7, OR4KF
T7 sequence (whole entry): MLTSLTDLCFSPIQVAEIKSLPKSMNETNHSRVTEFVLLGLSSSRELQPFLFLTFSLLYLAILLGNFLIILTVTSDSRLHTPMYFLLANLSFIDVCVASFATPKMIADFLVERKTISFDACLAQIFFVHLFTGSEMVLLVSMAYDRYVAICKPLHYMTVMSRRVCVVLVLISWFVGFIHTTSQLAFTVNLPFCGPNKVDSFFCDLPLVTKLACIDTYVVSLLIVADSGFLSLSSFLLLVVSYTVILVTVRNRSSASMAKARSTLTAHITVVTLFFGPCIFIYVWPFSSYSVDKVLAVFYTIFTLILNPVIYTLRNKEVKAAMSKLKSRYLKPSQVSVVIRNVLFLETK
Procedure, shortened: as §1

[8] = system: T8, OR4KH
T8 sequence (whole entry): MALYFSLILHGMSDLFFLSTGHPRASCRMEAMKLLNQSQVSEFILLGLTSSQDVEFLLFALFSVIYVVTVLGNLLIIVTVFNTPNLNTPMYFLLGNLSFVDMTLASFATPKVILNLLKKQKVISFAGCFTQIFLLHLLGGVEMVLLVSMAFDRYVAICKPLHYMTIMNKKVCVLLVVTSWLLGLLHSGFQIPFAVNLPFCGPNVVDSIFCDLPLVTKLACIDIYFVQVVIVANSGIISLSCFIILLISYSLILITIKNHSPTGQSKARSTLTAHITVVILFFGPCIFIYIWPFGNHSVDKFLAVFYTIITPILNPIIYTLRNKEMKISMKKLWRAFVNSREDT
Procedure, shortened: as §1

[9] = molecular target: T9, OR4L1 (Homo sapiens) (UniProt Q8NH43)
T9 sequence (whole entry): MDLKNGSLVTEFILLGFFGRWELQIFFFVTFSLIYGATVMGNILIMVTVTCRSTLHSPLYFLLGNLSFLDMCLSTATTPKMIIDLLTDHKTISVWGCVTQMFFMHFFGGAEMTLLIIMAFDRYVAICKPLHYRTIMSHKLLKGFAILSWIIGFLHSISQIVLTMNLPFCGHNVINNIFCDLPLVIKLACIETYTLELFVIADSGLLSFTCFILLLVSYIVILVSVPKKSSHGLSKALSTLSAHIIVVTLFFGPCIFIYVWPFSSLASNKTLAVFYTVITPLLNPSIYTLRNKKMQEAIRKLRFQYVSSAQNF
Procedure, shortened: as §1

[10] = system: T10, OR4L1
T10 sequence (whole entry): T9 sequence (whole entry) with R52S
Procedure, shortened: as §1

[11] = molecular target: T11, OR4M1 (Homo sapiens) (UniProt Q8NGD0)
T11 sequence (whole entry): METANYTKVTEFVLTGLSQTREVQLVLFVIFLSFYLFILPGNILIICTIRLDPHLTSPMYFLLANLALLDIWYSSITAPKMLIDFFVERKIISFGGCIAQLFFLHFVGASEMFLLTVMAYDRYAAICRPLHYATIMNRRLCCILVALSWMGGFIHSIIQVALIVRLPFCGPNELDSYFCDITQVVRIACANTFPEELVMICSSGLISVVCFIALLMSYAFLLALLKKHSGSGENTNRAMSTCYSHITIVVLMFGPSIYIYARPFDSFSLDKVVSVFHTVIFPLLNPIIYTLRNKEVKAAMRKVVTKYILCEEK
Procedure, shortened: as §1

[12] = system: T12, OR4M1 H277N V279L L284H
T12 sequence (whole entry): T11 sequence (whole entry) with H277N, V279L, L284H
Procedure, shortened: as §1

[13] = molecular target: T13, OR4M2 (Homo sapiens) (UniProt Q8NGB6)
T13 sequence (whole entry): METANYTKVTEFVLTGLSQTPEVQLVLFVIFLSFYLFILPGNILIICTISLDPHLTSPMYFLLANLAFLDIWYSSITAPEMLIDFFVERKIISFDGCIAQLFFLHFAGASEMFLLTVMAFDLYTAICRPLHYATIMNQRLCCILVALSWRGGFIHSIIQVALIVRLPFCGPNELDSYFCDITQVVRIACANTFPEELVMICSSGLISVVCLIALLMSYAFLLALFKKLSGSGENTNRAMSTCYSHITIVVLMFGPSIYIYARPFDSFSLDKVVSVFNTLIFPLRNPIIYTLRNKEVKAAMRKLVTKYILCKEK
Procedure, shortened: as §1

[14] = molecular target: T14, OR4N2 (Homo sapiens) (UniProt Q8NGD1)
T14 sequence (whole entry): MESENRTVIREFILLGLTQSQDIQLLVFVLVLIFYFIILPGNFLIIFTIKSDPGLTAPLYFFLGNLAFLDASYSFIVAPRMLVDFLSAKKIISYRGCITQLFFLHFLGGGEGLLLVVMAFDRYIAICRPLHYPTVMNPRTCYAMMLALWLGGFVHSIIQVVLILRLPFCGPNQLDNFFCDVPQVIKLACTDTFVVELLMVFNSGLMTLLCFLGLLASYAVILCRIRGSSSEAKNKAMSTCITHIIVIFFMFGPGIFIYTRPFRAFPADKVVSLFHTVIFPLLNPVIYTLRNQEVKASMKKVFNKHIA
Procedure, shortened: as §1

[15] = system: T15, OR4N2 A57V I76T
T15 sequence (whole entry): T14 sequence (whole entry) with A57V, I76T
Procedure, shortened: as §1

[16] = system: T16, OR4N2 R260C F279L R290H
T16 sequence (whole entry): T14 sequence (whole entry) with R260C, F279L, R290H
Procedure, shortened: as §1

[17] = molecular target: T17, OR4K15 (Homo sapiens) (UniProt Q8NH41)
T17 sequence (whole entry): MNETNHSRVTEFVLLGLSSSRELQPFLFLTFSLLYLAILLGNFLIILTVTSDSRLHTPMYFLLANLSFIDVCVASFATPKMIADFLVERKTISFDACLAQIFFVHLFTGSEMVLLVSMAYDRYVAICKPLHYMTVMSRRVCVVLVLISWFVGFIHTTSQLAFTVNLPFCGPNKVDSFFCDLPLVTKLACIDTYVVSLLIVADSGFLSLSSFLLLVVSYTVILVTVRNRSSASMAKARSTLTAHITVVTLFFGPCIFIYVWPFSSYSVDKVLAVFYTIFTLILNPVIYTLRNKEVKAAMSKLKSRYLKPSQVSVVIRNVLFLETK
Procedure, shortened: as §1

[18] = molecular target: T18, OR4K17 (Homo sapiens) (UniProt Q8NGC6)
T18 sequence (whole entry): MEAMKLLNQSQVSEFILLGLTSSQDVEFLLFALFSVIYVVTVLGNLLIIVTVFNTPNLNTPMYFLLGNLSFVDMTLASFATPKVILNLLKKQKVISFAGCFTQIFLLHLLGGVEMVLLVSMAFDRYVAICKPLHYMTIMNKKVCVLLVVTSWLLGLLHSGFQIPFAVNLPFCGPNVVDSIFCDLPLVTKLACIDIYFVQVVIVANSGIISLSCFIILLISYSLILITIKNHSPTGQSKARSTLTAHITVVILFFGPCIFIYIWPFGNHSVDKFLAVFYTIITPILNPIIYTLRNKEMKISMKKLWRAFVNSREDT
Procedure, shortened: as §1

Measured: odorant receptor agonist call;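 also: active if original authors judged signal statistically different from baseline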

CC1=C(O)C(=O)OC1C (stereo not given)
not listed: [17] | [18]
inactive: all other assays above

CCCCCC(S)C(C)CO (stereo not given)
inactive: [2] | [3] | [17] | [18] | [4] | [6] | [9] | [11] | [13] | [14]

CCC1OC(=O)C(O)=C1C (stereo not given)
not listed: [17] | [18]
inactive: all other assays above

CC1=NC(C)C(C)S1 (stereo not given)
not listed: [17] | [18]
inactive: all other assays above

CCCCCCC=CCCC=O
not listed: [7] | [8]
inactive: all other assays above

CCCCC(S)C(C)CO (stereo not given)
inactive: [2] | [3] | [17] | [18] | [4] | [6] | [9] | [11] | [13] | [14]

CCC(S)C(C)CO (stereo not given)
inactive: [2] | [3] | [17] | [18] | [4] | [6] | [9] | [11] | [13] | [14]

O=c1ccc2ccccc2o1
inactive: [14]

CC(CO)CS (stereo not given)
inactive: [2] | [3] | [17] | [18] | [4] | [6] | [9] | [11] | [13] | [14]
